Active and inactive are the calls of the source. No cut-off for these calls is given here.
Assays:
[1] = molecular target: T1, Progesterone receptor (Homo sapiens) (UniProt P06401); experiment: Effect on human Gal4-fused PR at 10 uM by luciferase reporter gene assay
T1 sequence (whole entry): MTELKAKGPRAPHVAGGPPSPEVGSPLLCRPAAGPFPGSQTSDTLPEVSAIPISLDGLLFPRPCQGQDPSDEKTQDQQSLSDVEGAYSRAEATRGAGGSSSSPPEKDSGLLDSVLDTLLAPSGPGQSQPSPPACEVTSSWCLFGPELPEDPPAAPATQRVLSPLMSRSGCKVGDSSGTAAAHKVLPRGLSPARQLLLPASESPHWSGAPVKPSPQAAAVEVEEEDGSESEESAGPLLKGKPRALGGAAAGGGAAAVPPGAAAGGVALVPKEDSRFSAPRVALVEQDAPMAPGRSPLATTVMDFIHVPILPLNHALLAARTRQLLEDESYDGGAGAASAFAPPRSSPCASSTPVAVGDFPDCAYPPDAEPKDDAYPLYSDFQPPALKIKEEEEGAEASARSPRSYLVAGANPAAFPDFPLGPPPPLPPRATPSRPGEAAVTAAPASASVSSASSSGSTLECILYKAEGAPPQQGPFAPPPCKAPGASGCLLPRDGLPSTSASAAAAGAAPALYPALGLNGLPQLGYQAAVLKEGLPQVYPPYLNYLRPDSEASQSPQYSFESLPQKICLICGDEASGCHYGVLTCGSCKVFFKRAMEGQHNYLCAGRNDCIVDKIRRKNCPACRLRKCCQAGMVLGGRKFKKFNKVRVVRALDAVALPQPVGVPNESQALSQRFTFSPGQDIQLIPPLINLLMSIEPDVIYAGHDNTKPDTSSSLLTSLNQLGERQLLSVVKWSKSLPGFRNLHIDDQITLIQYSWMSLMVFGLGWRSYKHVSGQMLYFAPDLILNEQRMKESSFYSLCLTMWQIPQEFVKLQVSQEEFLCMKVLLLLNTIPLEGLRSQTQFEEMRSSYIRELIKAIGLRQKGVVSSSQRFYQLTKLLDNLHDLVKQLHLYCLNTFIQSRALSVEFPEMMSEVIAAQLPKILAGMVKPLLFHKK

[2] = molecular target: T2, Androgen receptor (Homo sapiens) (UniProt P10275); experiment: Effect on human Gal4-fused AR at 10 uM by luciferase reporter gene assay
T2 sequence (whole entry): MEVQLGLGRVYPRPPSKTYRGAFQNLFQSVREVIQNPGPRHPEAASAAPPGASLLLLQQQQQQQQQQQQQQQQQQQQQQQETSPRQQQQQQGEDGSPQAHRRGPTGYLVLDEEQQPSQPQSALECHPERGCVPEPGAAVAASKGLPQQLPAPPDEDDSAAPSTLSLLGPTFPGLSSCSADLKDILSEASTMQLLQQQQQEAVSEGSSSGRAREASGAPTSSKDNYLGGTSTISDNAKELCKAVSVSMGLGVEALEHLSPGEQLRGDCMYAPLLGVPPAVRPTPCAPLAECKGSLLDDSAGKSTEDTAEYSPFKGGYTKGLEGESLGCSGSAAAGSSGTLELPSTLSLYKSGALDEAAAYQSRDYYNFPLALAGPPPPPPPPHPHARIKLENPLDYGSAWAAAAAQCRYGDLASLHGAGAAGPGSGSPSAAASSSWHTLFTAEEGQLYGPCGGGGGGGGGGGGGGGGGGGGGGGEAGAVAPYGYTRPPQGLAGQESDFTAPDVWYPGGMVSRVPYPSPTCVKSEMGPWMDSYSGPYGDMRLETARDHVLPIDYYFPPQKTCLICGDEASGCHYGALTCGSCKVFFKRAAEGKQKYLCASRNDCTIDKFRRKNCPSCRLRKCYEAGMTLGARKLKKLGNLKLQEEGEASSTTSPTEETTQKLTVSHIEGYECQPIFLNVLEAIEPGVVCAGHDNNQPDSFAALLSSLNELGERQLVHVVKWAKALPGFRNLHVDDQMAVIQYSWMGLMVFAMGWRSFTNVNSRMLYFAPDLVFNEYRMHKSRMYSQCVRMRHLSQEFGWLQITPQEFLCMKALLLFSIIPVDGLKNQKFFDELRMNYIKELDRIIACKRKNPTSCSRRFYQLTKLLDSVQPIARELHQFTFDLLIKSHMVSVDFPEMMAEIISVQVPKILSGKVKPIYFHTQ

[3] = Cytotoxicity against african green monkey CV1 cells by MTT assay; assay type: cell-based; conditions: Chlorocebus aethiops, CV-1
How it was run: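 CV-1 cells, viability read by MTT; each experiment repeated more than three times.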

[4] = molecular target: T3, Mineralocorticoid receptor (Homo sapiens) (UniProt P08235); experiment: Effect on human Gal4-fused MCR at 10 uM by luciferase reporter gene assay
T3 sequence (whole entry): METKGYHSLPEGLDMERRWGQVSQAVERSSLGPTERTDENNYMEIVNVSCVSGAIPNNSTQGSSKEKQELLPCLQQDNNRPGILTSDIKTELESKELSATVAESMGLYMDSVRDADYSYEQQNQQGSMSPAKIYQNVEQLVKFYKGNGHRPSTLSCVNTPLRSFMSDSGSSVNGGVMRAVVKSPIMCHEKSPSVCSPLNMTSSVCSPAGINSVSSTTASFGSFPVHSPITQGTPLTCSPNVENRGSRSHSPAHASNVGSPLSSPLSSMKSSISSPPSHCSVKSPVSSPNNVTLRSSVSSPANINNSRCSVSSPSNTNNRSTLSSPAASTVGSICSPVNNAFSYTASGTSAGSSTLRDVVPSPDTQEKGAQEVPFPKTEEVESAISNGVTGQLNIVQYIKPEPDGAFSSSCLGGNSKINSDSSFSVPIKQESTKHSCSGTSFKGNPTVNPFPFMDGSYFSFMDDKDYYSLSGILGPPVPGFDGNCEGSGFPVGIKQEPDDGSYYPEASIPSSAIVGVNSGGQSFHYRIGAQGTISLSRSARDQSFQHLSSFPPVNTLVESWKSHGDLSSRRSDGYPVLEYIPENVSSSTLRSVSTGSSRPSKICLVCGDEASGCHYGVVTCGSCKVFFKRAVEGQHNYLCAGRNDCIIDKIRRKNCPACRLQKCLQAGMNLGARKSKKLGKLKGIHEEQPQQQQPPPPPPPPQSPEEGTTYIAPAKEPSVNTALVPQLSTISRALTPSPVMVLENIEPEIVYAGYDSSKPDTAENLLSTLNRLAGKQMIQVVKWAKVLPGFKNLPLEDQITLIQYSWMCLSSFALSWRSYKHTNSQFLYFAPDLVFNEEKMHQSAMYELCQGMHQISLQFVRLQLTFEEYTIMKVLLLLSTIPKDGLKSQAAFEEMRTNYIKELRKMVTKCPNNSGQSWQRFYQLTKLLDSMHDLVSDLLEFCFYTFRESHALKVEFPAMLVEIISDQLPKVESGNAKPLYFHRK

Compound | Activity [1] | Activity [2] | IC50 [3] [µM] | Activity [4]
CC(C)=CCCC1=C[C@@H](C/C(C)=C/CC[C@]2(C)C=Cc3cc(O)cc(C)c3O2)OC1=O [2'-EPI-TUBERATOLIDE B] | inactive | inactive | 30 | inactive
CC(C)=CCC/C(=C/CC/C(C)=C/CC[C@]1(C)C=Cc2cc(O)cc(C)c2O1)C(=O)O [(R)-SARGACHROMENOL] | inactive | inactive | 45 | inactive
CC(C)=CCC/C(=C/CC/C(C)=C/CC[C@@]1(C)C=Cc2cc(O)cc(C)c2O1)C(=O)O [(S)-SARGACHROMENOL] | inactive | inactive | 56 | inactive
CC(=O)CC/C=C(\C)C[C@@H]1C=C(CCC=C(C)C)C(=O)O1 [TUBERATOLIDE A] | inactive | inactive | > 100 | inactive
CC(C)=CCCC1=C[C@@H](C/C(C)=C/CC[C@@]2(C)C=Cc3cc(O)cc(C)c3O2)OC1=O [TUBERATOLIDE B] | inactive | inactive | 31 | inactive
CC(C)=CCCC1=C[C@@H](C/C(C)=C/CC/C(C)=C/CC2=CC(=O)C=C(C)C2=O)OC1=O [YEZOQUINOLIDE] | inactive | inactive | 50 | inactive

Reference: ChEMBL document CHEMBL1667725, “Tuberatolides, potent FXR antagonists from the Korean marine tunicate Botryllus tuberatus” (J Nat Prod, 2011)
